Active and inactive are the calls of the source. No cut-off for these calls is given here.
Tested on: not listed separately
Experiment: Antiproliferative activity against human SKBR3 cells after 72 hrs by MTS/PMS assay
Format: functional, cell-based
Details: SK-BR-3, 72 h
How it was run: (§1)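 Cells kept in 1:1 Advanced DMEM/F12 with non-essential amino acids, 2 mM L-glutamine, penicillin/streptomycin and 10% FBS at 37 °C, 5% CO2. Seeded 2000 cells/well, attached overnight, then given compound at varying concentrations in DMSO (1% final) for 72 h. Viable cells read by MTS/PMS. Normalised to 1% DMSO wells as 100% proliferation. IC50 from separate experiments run in triplicate.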

Structure (SMILES) | IC50 [µM]
COc1ccc(C(=O)Nc2ccc(-c3ccc(OC4CCN(C)CC4)cc3)cc2)cc1-c1ccccc1 | 0.51
COc1cccc(-c2cc(C(=O)Nc3cccc(-c4cccc(OC5CCN(C)CC5)c4)c3)ccc2OC)c1 | 1.62
CC(=O)Oc1ccc(C(=O)Nc2cccc(-c3cccc(OC4CCN(C)CC4)c3)c2)cc1CC=C(C)C | 1.76
COc1cccc(-c2cccc(C(=O)Nc3ccc(-c4ccc(OC5CCN(C)CC5)cc4)cc3)c2)c1 | 0.81
CC(C)=CCc1cc(NC(=O)Nc2cc3ccc(OC4CCN(C)CC4)c(C)c3oc2=O)ccc1O | 0.39
COc1cccc(-c2cc(C(=O)Nc3ccc(-c4ccc(OC5CCN(C)CC5)cc4)cn3)ccc2OC)c1 | 1.07
COc1ccc(C(=O)Nc2ccc(-c3ccc(OC4CCN(C)CC4)cc3)cc2)cc1 | 0.49
CN1CCC(Oc2ccc(-c3ccc(NC(=O)c4ccc(Br)cc4)cc3)cc2)CC1 | 0.52
CN1CCC(Oc2ccc(-c3ccc(NC(=O)c4ccc(C(C)(C)C)cc4)cc3)cc2)CC1 | 1.26
COc1ccc(C(=O)Nc2ccc(-c3ccc(OC4CCN(C)CC4)cc3)cc2)cc1-c1ccc(O)cc1 | 0.13
CN1CCC(Oc2ccc(-c3ccc(NC(=O)c4cnc5ccccc5c4)cc3)cc2)CC1 | 2.42
CN1CCC(Oc2ccc(-c3ccc(NC(=O)c4ccc(Cl)c(Cl)c4)cc3)cc2)CC1 | 1.2

Tested on: MCF7
Experiment: Antiproliferative activity against human MCF7 cells after 72 hrs by MTS/PMS assay
Format: functional, cell-based
Details: MCF7, 72 h
How it was run: as §1

IC50 [µM] | Structure (SMILES)
0.84 | COc1ccc(C(=O)Nc2ccc(-c3ccc(OC4CCN(C)CC4)cc3)cc2)cc1-c1ccccc1
2 | COc1cccc(-c2cc(C(=O)Nc3cccc(-c4cccc(OC5CCN(C)CC5)c4)c3)ccc2OC)c1
1.7 | CC(=O)Oc1ccc(C(=O)Nc2cccc(-c3cccc(OC4CCN(C)CC4)c3)c2)cc1CC=C(C)C
1.02 | COc1cccc(-c2cccc(C(=O)Nc3ccc(-c4ccc(OC5CCN(C)CC5)cc4)cc3)c2)c1
0.37 | CC(C)=CCc1cc(NC(=O)Nc2cc3ccc(OC4CCN(C)CC4)c(C)c3oc2=O)ccc1O
1.15 | COc1cccc(-c2cc(C(=O)Nc3ccc(-c4ccc(OC5CCN(C)CC5)cc4)cn3)ccc2OC)c1
0.65 | COc1ccc(C(=O)Nc2ccc(-c3ccc(OC4CCN(C)CC4)cc3)cc2)cc1
0.52 | CN1CCC(Oc2ccc(-c3ccc(NC(=O)c4ccc(Br)cc4)cc3)cc2)CC1
1.08 | CN1CCC(Oc2ccc(-c3ccc(NC(=O)c4ccc(C(C)(C)C)cc4)cc3)cc2)CC1
0.5 | COc1ccc(C(=O)Nc2ccc(-c3ccc(OC4CCN(C)CC4)cc3)cc2)cc1-c1ccc(O)cc1
2.76 | CN1CCC(Oc2ccc(-c3ccc(NC(=O)c4cnc5ccccc5c4)cc3)cc2)CC1
1.6 | CN1CCC(Oc2ccc(-c3ccc(NC(=O)c4ccc(Cl)c(Cl)c4)cc3)cc2)CC1

Target: T1, Heat shock protein HSP90 (Homo sapiens) (UniProt P07900+P08238)
Experiment: Inhibition of HSP90 in human MCF7 cells assessed as induction of Her2 protein degradation at 0.5 times antiproliferative IC50 level after 24 hrs by Western blotting method
Format: cell-based
Details: not given
How it was run: (§2)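 MCF-7 cells, grown as for proliferation, treated 24 h with compound in DMSO (1% final). Geldanamycin 0.5 μM and DMSO served as controls. Lysis in cold RIPA with 1 mM PMSF, 2 mM orthovanadate and protease inhibitors, 1 h on ice, then cleared at 14000g, 10 min, 4 °C. BCA protein assay; 20 μg protein run reducing, blotted to nitrocellulose, probed with client antibodies, HRP chemiluminescence. High and low doses were 5-fold and 0.5-fold the antiproliferative value.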

inhibition | Structure (SMILES)
Active | COc1ccc(C(=O)Nc2ccc(-c3ccc(OC4CCN(C)CC4)cc3)cc2)cc1-c1ccccc1
Active | COc1cccc(-c2cc(C(=O)Nc3cccc(-c4cccc(OC5CCN(C)CC5)c4)c3)ccc2OC)c1

Target: T1, Heat shock protein HSP90 (Homo sapiens)
Experiment: Inhibition of HSP90 in human MCF7 cells assessed as induction of Raf protein degradation at 0.5 times antiproliferative IC50 level after 24 hrs by Western blotting method
Format: cell-based
Details: not given
How it was run: as §2

inhibition | Structure (SMILES)
Active | COc1ccc(C(=O)Nc2ccc(-c3ccc(OC4CCN(C)CC4)cc3)cc2)cc1-c1ccccc1
Active | COc1cccc(-c2cc(C(=O)Nc3cccc(-c4cccc(OC5CCN(C)CC5)c4)c3)ccc2OC)c1

Target: T1, Heat shock protein HSP90 (Homo sapiens)
Experiment: Inhibition of HSP90 in human MCF7 cells assessed as induction of Akt protein degradation at 0.5 times antiproliferative IC50 level after 24 hrs by Western blotting method
Format: cell-based
Details: not given
How it was run: as §2

inhibition | Structure (SMILES)
Active | COc1ccc(C(=O)Nc2ccc(-c3ccc(OC4CCN(C)CC4)cc3)cc2)cc1-c1ccccc1
Active | COc1cccc(-c2cc(C(=O)Nc3cccc(-c4cccc(OC5CCN(C)CC5)c4)c3)ccc2OC)c1

Target: T1, Heat shock protein HSP90 (Homo sapiens)
Experiment: Inhibition of HSP90 in human MCF7 cells assessed as induction of Her2 protein degradation at 0.5 to 5 times antiproliferative IC50 level after 24 hrs by Western blotting method
Format: cell-based
Details: not given
How it was run: as §2

inhibition | Structure (SMILES)
Active | COc1ccc(C(=O)Nc2ccc(-c3ccc(OC4CCN(C)CC4)cc3)cc2)cc1
inactive | CN1CCC(Oc2ccc(-c3ccc(NC(=O)c4ccc(Br)cc4)cc3)cc2)CC1

Target: T1, Heat shock protein HSP90 (Homo sapiens)
Experiment: Inhibition of HSP90 in human MCF7 cells assessed as induction of Raf protein degradation at 0.5 to 5 times antiproliferative IC50 level after 24 hrs by Western blotting method
Format: cell-based
Details: not given
How it was run: as §2

inhibition | Structure (SMILES)
Active | COc1ccc(C(=O)Nc2ccc(-c3ccc(OC4CCN(C)CC4)cc3)cc2)cc1
inactive | CN1CCC(Oc2ccc(-c3ccc(NC(=O)c4ccc(Br)cc4)cc3)cc2)CC1

Target: T1, Heat shock protein HSP90 (Homo sapiens)
Experiment: Inhibition of HSP90 in human MCF7 cells assessed as induction of Akt protein degradation at 0.5 to 5 times antiproliferative IC50 level after 24 hrs by Western blotting method
Format: cell-based
Details: not given
How it was run: as §2

inhibition | Structure (SMILES)
Active | COc1ccc(C(=O)Nc2ccc(-c3ccc(OC4CCN(C)CC4)cc3)cc2)cc1
inactive | CN1CCC(Oc2ccc(-c3ccc(NC(=O)c4ccc(Br)cc4)cc3)cc2)CC1
